Data set [1] is described as follows: Drug metabolism in mouse liver microsomes assessed as glucuronidation of compound measured as compound remaining after 30 mins by LC/MS analysis. In kind it is ADME. The note with it: read-out: Stability. The method, boiled down:
(§1)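 Liver microsomes (mouse or rat), 0.5 mg protein/mL, incubated at 37 °C with UDPGA (2 mM) as cofactor for glucuronidation. Parent compound remaining was quantified after 30 and 60 min and expressed as % remaining.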
(Liver microsomes are a subcellular fraction often used to study metabolism.)

The nature of data set [2]: Drug metabolism in mouse liver microsomes assessed as glucuronidation of compound measured as compound remaining after 60 mins by LC/MS analysis. In kind it is ADME. As to conditions: read-out: Stability. The method, boiled down: as §1
The nature of data set [3]: Drug metabolism in rat liver microsomes assessed as glucuronidation of compound measured as compound remaining after 30 mins by LC/MS analysis. In kind it is ADME. The note with it: read-out: Stability. The method, boiled down: as §1
Data set [4] can be described thus: Drug metabolism in human liver microsomes assessed as glucuronidation of compound measured as compound remaining after 30 mins by LC/MS analysis. In kind it is ADME. As to conditions: read-out: Stability. In short, it runs like this: (§2)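 Human liver microsomes (0.5 mg protein/mL) incubated with compound at 37 °C in the presence of UDPGA (2 mM), with a UDPGA-free control incubation. Remaining parent compound quantified after 30 and 60 min and expressed as % remaining.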

Data set [5] is described as follows: Drug metabolism in rat liver microsomes assessed as glucuronidation of compound measured as compound remaining after 60 mins by LC/MS analysis. The note with it: read-out: Stability. In kind it is ADME. The method, boiled down:
as §1

Data set [6] can be described thus: Drug metabolism in human liver microsomes assessed as glucuronidation of compound measured as compound remaining after 60 mins by LC/MS analysis. The class given is ADME. The note with it: read-out: Stability. The method, boiled down: as §2
The nature of data set [7]: Oral bioavailability in CD1 mouse at 30 mg/kg. In kind it is ADME, organism-based. As to conditions: in vivo.
Data set [8] in a line: Plasma clearance in CD1 mouse at 30 mg/kg, po and 10 mg/kg, iv. The class given is ADME, organism-based.
For the next data set, the target named is D-amino-acid oxidase (Homo sapiens, UniProt P14920). In words: Inhibition of human D-amino acid oxidase.

The bioavailability is the share of a dose that reaches the circulation, judged against a reference dose that is usually intravenous. A lower bioavailability goes with little systemic uptake. By pIC50 is commonly meant the IC50 on a negative log10 scale, so that one unit is a factor of ten.

pIC50: −log10 of the molar value. A value given as a limit tells only on which side of the number the result lay.

Sequence of D-amino-acid oxidase (P14920 whole entry): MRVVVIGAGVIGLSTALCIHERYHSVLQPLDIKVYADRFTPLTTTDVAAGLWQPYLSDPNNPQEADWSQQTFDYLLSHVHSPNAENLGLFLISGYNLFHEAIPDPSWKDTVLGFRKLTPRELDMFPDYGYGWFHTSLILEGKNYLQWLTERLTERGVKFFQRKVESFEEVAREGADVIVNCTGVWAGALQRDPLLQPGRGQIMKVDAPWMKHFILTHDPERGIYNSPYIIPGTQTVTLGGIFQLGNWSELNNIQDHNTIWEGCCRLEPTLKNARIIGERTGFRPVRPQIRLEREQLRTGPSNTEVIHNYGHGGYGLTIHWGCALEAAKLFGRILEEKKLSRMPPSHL

As for `O=c1[nH]c2ccccc2cc1O`, the remaining at 0.5 h in [1] was less than 1%. Moreover, the remaining at 1 h in data set [2] was less than 1%.
`O=c1[nH]c2c(F)cc(F)cc2n1O`: the remaining at 0.5 h in data set [1] is less than 1%. In addition, the remaining at 1 h in data set [2] is less than 1%.
As to `O=c1[nH]cc(CCc2ccccc2)cc1O`, the remaining at 0.5 h in data set [1] is 5%. The remaining at 1 h in data set [2] is 3%.
Turning to `O=c1[nH]nc(CCc2cc(F)cc(F)c2)cc1O`, the remaining at 0.5 h worked out at 77% in [1], 69% in data set [3] and 81% in data set [4]. The remaining at 1 h came out at 59% in data set [2], 51% in data set [5] and 62% in [6]. Moreover, the bioavailability in data set [7] was 31%. Moreover, the clearance in data set [8] was 39 mL/min/kg.
As to `O=c1cc(CSc2ccc(Cl)c(Cl)c2)occ1O`, in data set [1], the remaining at 0.5 h is 20%. Besides, the remaining at 1 h in data set [2] came to 5%.
Regarding `O=C(O)c1cc(CCc2ccc(Cl)cc2)n[nH]1`, in data set [1], the remaining at 0.5 h came out at 103%. Moreover, in data set [2], the remaining at 1 h stood at 102%. Further, the pIC50 on D-amino-acid oxidase was more than 6.00.
As to `Cc1cc(C(=O)O)n[nH]1`, in data set [1], the remaining at 0.5 h turned out to be 92%. In addition, the remaining at 1 h in data set [2] worked out at 78%.
For the molecule `O=c1[nH]c2cc(F)ccc2cc1O`, the remaining at 0.5 h in data set [1] and in data set [3] was less than 1% throughout. The remaining at 1 h in data set [2] and in data set [5] was less than 1% throughout.
With `Oc1noc2cc(Cl)ccc12`, the remaining at 0.5 h in data set [1] was 58%. Further, the remaining at 1 h in data set [2] is 33%.
As to `O=c1[nH]c2cccc(Cl)c2cc1O`, the remaining at 0.5 h in data set [1] and in data set [3] was less than 1% in each case. Further, the remaining at 1 h in data set [2] and in data set [5] was less than 1% throughout.
Turning to `O=C(O)c1cc2sccc2[nH]1`, the remaining at 0.5 h in data set [1] stood at 98%. Also, the remaining at 1 h in [2] came to 100%.
Taken in the same sequence, the figures for `O=c1oc2ccccc2cc1O` [3-HYDROXYCOUMARIN] were less than 1% and less than 1%.

For the origin of these results see ChEMBL document CHEMBL3351460, “Structure-Metabolism Relationships in the Glucuronidation of d-Amino Acid Oxidase Inhibitors” (ACS Med Chem Lett, 2014).
